Results as given in ChEMBL document CHEMBL1138476 (J Med Chem, 2009).

Columns and labels:
[1] = tested on: Canis familiaris; experiment: Effect on respiratory function in spontaneously breathing mongrel dog assessed as change in airway resistance at 5 mg/kg after intravenous infusion for 30 mins (RVb= 20.2+/-12.3 %); type: functional, Canis lupus familiaris
[2] = tested on: Rattus norvegicus; experiment: Effect on acute renal function in rat assessed as change in urine protein level per 100 gm body weight at 30 mg/kg, po (RVb= 12.0+/-2.4 mg/dl); type: functional
[3] = tested on: Canis familiaris; experiment: Effect on respiratory function in spontaneously breathing mongrel dog assessed as change in heart rate at 5 mg/kg after intravenous infusion for 30 mins (RVb= -0.9+/-3.8 %); type: functional, Canis lupus familiaris
[4] = tested on: Rattus norvegicus; experiment: Effect on acute renal function in rat assessed as change in urine sodium level per 100 gm body weight at 30 mg/kg, po (RVb= 49.9+/-3.1 mg/dl); type: functional
[5] = tested on: Canis familiaris; experiment: Effect on respiratory function in spontaneously breathing mongrel dog assessed as change in peak expiratory flow at 5 mg/kg after intravenous infusion for 6 mins (RVb= 3.6+/-3.7 %); type: functional, Canis lupus familiaris
[6] = Elimination half life in rat at 1 mg/kg, iv and 5 mg/kg, po; type: ADME, organism-based; conditions: in vivo, read-out: beta t1/2 (converted)
Summary of the method: (§1)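 Rats (n = 3) were dosed at 1 mg/kg iv in 10% DMAC, 70% propylene glycol and deionized water, and at 5 mg/kg po in 0.5% methylcellulose.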

[7] = tested on: Canis familiaris; experiment: Effect on respiratory function in spontaneously breathing mongrel dog assessed as change in peak expiratory flow at 5 mg/kg after intravenous infusion for 60 mins (RVb= 0.4+/-6.7 %); type: functional, Canis lupus familiaris
[8] = Elimination half life in chimpanzee at 1 mg/kg, po; type: ADME, organism-based, Pan troglodytes; set-up: dose 1 mg/kg, route oral; conditions: in vivo, read-out: beta t1/2 (converted)
Summary of the method: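 Two alert chimpanzees were given 1 mg/kg po as a 1 mg/mL suspension in 50:50 (v/v) 0.5% methylcellulose and Tang orange juice containing 1% Tween-80. EDTA blood was taken predose and at 2–96 h. Bioavailability was calculated against a 0.5 mg/kg iv dose given to one animal.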

[9] = tested on: Canis familiaris; experiment: Effect on respiratory function in spontaneously breathing mongrel dog assessed as change in intrapleural pressure at 5 mg/kg after intravenous infusion for 6 mins (RVb= -21.2+/-26.5 %); type: functional, Canis lupus familiaris
[10] = tested on: Rattus norvegicus; experiment: Effect on acute renal function in rat assessed as change in urine creatinine level per 100 gm body weight at 30 mg/kg, po (RVb= 16.2+/-3.3 mg/dl); type: functional
[11] = tested on: Canis familiaris; experiment: Effect on respiratory function in spontaneously breathing mongrel dog assessed as change in respiration rate at 5 mg/kg after intravenous infusion for 15 mins (RVb= -6.4+/-4.0 %); type: functional, Canis lupus familiaris
[12] = tested on: Canis familiaris; experiment: Effect on respiratory function in spontaneously breathing mongrel dog assessed as change in tidal volume at 5 mg/kg after intravenous infusion for 6 mins (RVb= 5.8+/-3.8 %); type: functional, Canis lupus familiaris
[13] = Plasma concentration in dog at 0.3 mg/kg after intravenous infusion for 30 mins; type: ADME, organism-based, Canis lupus familiaris; set-up: dose 0.3 mg/kg, route intravenous
[14] = tested on: Canis familiaris; experiment: Effect on respiratory function in spontaneously breathing mongrel dog assessed as change in heart rate at 5 mg/kg after intravenous infusion for 6 mins (RVb= -0.4+/-0.7 %); type: functional, Canis lupus familiaris
[15] = tested on: Rattus norvegicus; experiment: Effect on acute renal function in rat assessed as change in glucose level in urine per 100 gm body weight at 30 mg/kg, po (RVb= 9.9+/-1.9 mg/dl); type: functional
[16] = Plasma concentration in spontaneously breathing dog at 5 mg/kg, iv after 15 mins; type: ADME, organism-based, Canis lupus familiaris; set-up: dose 5 mg/kg, route intravenous
Summary of the method: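 Spontaneously breathing, barbiturate-anesthetized mongrel dogs (n = 4) infused iv at 5.0 mg/kg over 6 min. Total pooled plasma concentrations taken at 6, 15, 30 and 60 min.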

[17] = tested on: Rattus norvegicus; experiment: Anxiolytic activity in rat assessed as decrease in latency to exit dark chamber at 10 mg/kg, po by defensive withdrawal test relative to untreated control; type: functional; set-up: scale not given: the % may be the effect or the level left
Summary of the method: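 Rat defensive withdrawal: latency to leave the dark chamber and explore the open field, maximum 900 s. Dosed orally in 0.25% Methocel 60 min before testing; n = 8 per dose, mean ± SEM. Analysed by Kruskal–Wallis followed by Mann–Whitney U against vehicle.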

[18] = biological target: T1, Adenosine receptor A1 (Rattus norvegicus, UniProt P25099); experiment: Binding affinity to rat adenosine A1 receptor expressed in CHO cells; type: cell-based
T1 sequence (P25099 whole entry): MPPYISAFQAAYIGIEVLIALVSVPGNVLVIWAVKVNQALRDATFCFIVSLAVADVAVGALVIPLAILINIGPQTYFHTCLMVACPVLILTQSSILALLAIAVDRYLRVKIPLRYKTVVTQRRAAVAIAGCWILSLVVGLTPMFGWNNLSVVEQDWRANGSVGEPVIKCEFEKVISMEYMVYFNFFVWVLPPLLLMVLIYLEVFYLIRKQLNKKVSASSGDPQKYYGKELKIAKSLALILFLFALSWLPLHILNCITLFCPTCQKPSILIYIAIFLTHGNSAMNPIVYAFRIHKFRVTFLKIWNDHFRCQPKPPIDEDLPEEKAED
Summary of the method: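 Cloned rat adenosine A1 receptor transfected into CHO cells, part of a contracted screen.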

[19] = Oral bioavailability in rat at 5 mg/kg; type: ADME, organism-based; conditions: in vivo; summary of the method: as §1
[20] = tested on: Canis familiaris; experiment: Effect on respiratory function in spontaneously breathing mongrel dog assessed as change in airway resistance at 5 mg/kg after intravenous infusion for 60 mins (RVb= 17.3+/-15.1 %); type: functional, Canis lupus familiaris
[21] = Tmax in rat at 5 mg/kg, po; type: ADME, organism-based; set-up: dose 5 mg/kg, route oral; conditions: in vivo
Summary of the method: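 Rats (n = 3) dosed iv at 1 mg/kg in 10% DMAC, 70% propylene glycol and deionized water, and orally at 5 mg/kg in 0.5% methylcellulose.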

[22] = Volume of distribution at steady state in chimpanzee at 0.5 mg/kg, iv; type: ADME, organism-based, Pan troglodytes; set-up: dose 0.5 mg/kg, route intravenous; conditions: in vivo, read-out: Vdss
Summary of the method: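 Single chimpanzee given 0.5 mg/kg iv over 10 min (0.2 mL/kg) in 10% DMAC, 70% propylene glycol and deionized water. EDTA blood taken predose, at 6, 15 and 30 min, and at 2 to 96 h.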

[23] = Cmax in chimpanzee at 1 mg/kg, po; type: ADME, organism-based, Pan troglodytes; set-up: dose 1 mg/kg, route oral; conditions: in vivo
Summary of the method: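 Chimpanzee PK. Oral: 1 mg/kg in two alert animals, given as a 1 mg/mL suspension in 50–50 (v/v) 0.5% methylcellulose/Tang orange juice with 1% Tween-80. IV: 0.5 mg/kg in one animal in 10% DMAC, 70% propylene glycol and deionized water, infused over 10 min (0.2 mL/kg). EDTA blood was taken predose and at 2–96 h; iv sampling added 6, 15 and 30 min.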

[24] = tested on: Canis familiaris; experiment: Cardiovascular activity in mechanically ventilated mongrel dog at assessed as increase in contractility at 3 mg/kg to 5 mg/kg, iv by dose escalation study
[25] = tested on: Canis familiaris; experiment: Effect on respiratory function in spontaneously breathing mongrel dog assessed as change in tidal volume at 5 mg/kg after intravenous infusion for 15 mins (RVb= 2.2+/-4.3 %); type: functional, Canis lupus familiaris
[26] = tested on: Canis familiaris; experiment: Effect on respiratory function in spontaneously breathing mongrel dog assessed as change in pulmonary compliance at 5 mg/kg after intravenous infusion for 6 mins (RVb= 6.0+/-4.2 %); type: functional, Canis lupus familiaris

CC[C@@H](C)Nc1nc(C)nc2c(-c3ccc(OC)nc3C)c(C)nn12 [PEXACERFONT]
Activity [1]: -57.5%
Activity [2]: 6.6 mg/dL
Activity [3]: -2.5%
Activity [4]: 58.4 mg/dL
Activity [5]: -12.5%
half-life [6]: 13.5 h
Activity [7]: 7.5%
half-life [8]: 26 h
Activity [9]: 3.3%
Activity [10]: 8 mg/dL
Activity [11]: -3.1%
Activity [12]: -3.5%
concentration at 0.5 h [13]: 150 nM
Activity [14]: -0.3%
Activity [15]: 4.4 mg/dL
concentration at 0.25 h [16]: 835 nM
Activity [17]: 65%
Ki [18]: 2660 nM
bioavailability [19]: 40%
Activity [20]: -23.6%
Tmax [21]: 0.75 h
Vd [22]: 4.2 L/kg
Cmax [23]: 840 nM
Activity [24]: 200 mmHg/s
Activity [25]: 4.3%
Activity [26]: -2.5%
